Source: ChEMBL document CHEMBL1131030, “Synthesis and evaluation of a series of novel 2-[(4-chlorophenoxy)methyl]benzimidazoles as selective neuropeptide Y Y1 receptor antagonists” (J Med Chem, 1998)

Legend:
[1] = target: T1, Neuropeptide Y receptor type 1 (Homo sapiens, UniProt P25929); assay: In vitro binding affinity towards human neuropeptide Y receptor type 1, determined by measuring its ability to displace [125]peptide YY
T1 sequence (P25929 whole entry): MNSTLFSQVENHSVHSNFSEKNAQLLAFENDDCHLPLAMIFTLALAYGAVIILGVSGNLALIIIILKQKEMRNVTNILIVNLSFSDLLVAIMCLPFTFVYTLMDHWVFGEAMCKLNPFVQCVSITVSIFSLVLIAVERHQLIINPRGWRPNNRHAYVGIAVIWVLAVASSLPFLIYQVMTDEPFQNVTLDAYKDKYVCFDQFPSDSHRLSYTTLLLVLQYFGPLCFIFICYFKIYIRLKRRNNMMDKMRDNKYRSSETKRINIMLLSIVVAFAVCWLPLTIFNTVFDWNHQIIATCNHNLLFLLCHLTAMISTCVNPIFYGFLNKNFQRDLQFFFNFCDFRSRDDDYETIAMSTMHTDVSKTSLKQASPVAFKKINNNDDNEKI

SK-N-MC = assay: In vitro functional activity determined by its ability to antagonize 1 nM NPYs inhibition of forskolin -stimulated cyclic AMP accumulation in SK-N-MC cells; format: cell-based, Homo sapiens
Method in brief: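 SK-N-MC cells were stimulated with forskolin. NPY (1 nM) and antagonist were added at the same time and incubated for only 15 min, to avoid receptor desensitization. Read-out was reversal of the NPY-induced inhibition of cAMP accumulation.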

Compound | Ki [1] [nM] | Ki (SK-N-MC) [nM]
Clc1ccc(OCc2nc3c(OCCC4CCCNC4)cccc3n2CCCC2CCCNC2)cc1 (configuration not stated) | 18 | 91
Clc1ccc(OCc2nc3c(OCCCC4CCCNC4)cccc3n2CCCC2CCCNC2)cc1 (configuration not stated) | 30 | 77
Clc1ccc(OCc2nc3c(OCCCN4CCCCC4)cccc3n2CCCC2CCCNC2)cc1 (configuration not stated) | 1.7 | 2.7
Clc1ccc(OCc2nc3ccccc3n2CCCC2CCCCN2)cc1 (configuration not stated) | 3230 | 
Clc1ccc(OCc2nc3ccccc3n2CCCN2CCCCC2)cc1 | 7020 | 
Clc1ccc(OCc2nc3ccccc3n2CCCCC2CCCNC2)cc1 (configuration not stated) | 1210 | 
Clc1ccc(OCc2nc3c(OCCC[C@H]4CCCNC4)cccc3n2CCC[C@@H]2CCCNC2)cc1 | 27 | 137
Clc1ccc(OCc2nc3c(OCCN4CCCCC4)cccc3n2CCCC2CCCNC2)cc1 (configuration not stated) | 43 | 240
Clc1ccc(OCc2nc3c(OCCC4CCCCN4)cccc3n2CCCC2CCCNC2)cc1 (configuration not stated) | 29 | 
Clc1ccc(OCc2nc3ccccc3n2CCCC2CCCNC2)cc1 (configuration not stated) | 700 | 
Clc1ccc(OCc2nc3ccccc3n2CCCC2CCNCC2)cc1 | 980 | 
Clc1ccc(OCc2nc3c(OCCC[C@@H]4CCCNC4)cccc3n2CCC[C@H]2CCCNC2)cc1 | 17 | 65
Clc1ccc(OCc2nc3ccccc3n2CCC2CCNCC2)cc1 | 940 | 
Clc1ccc(OCc2nc3c(OCCC[C@H]4CCCNC4)cccc3n2CCC[C@H]2CCCNC2)cc1 | 41 | 153
Clc1ccc(OCc2nc3c(OCCC4CCNCC4)cccc3n2CCCC2CCCNC2)cc1 (configuration not stated) | 7 | 15
Clc1ccc(OCc2nc3c(OCCC[C@@H]4CCCNC4)cccc3n2CCC[C@@H]2CCCNC2)cc1 | 6 | 87
Cc1cccc2nc(COc3ccc(Cl)cc3)n(CCCC3CCCNC3)c12 (configuration not stated) | 400 | 
Clc1ccc(OCc2nc3ccccc3n2CCN2CCCCC2)cc1 | > 100000 | 
Clc1ccc(OCc2nc3c(OCCCC4CCCCN4)cccc3n2CCCC2CCCNC2)cc1 (configuration not stated) | 16 | 53
Clc1ccc(OCc2nc3ccccc3n2CCC2CCCNC2)cc1 (configuration not stated) | 1280 | 
N=C(N)NCCCC(NC(=O)C(c1ccccc1)c1ccccc1)C(=O)NCc1ccc(O)cc1 (configuration not stated) |  | 11
Clc1ccc(OCc2nc3c(OCCCC4CCNCC4)cccc3n2CCCC2CCCNC2)cc1 (configuration not stated) | 152 | 119
Cc1ccc2c(c1)nc(COc1ccc(Cl)cc1)n2CCCC1CCCNC1.Cc1ccc2nc(COc3ccc(Cl)cc3)n(CCCC3CCCNC3)c2c1 (configuration not stated) | 1290 | 
Oc1cccc2c1nc(COc1ccc(Cl)cc1)n2CCCC1CCCNC1 (configuration not stated) | 5300 | 
Cc1cccc2c1nc(COc1ccc(Cl)cc1)n2CCCC1CCCNC1 (configuration not stated) | 97 | 
Clc1ccc(OCc2nc3ccccc3n2CCC2CCCCN2)cc1 (configuration not stated) | 7860 | 
